Test results from ChEMBL document CHEMBL1129970, “Biologically active conformer of the effector region of human C5a and modulatory effects of N-terminal receptor binding determinants on activity” (J Med Chem, 1997).

Key:
Homo sapiens [1] = species: Homo sapiens; experiment: Effective concentration to induce smooth muscle contraction in human fetal artery; format: functional; settings: Muscle tissue
Procedure, shortened: (§1)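 Human fetal artery smooth muscle contraction; full dose–response curves for recombinant human C5a or each peptide in the same tissue preparation. EC50 is the concentration giving 50% of the maximal response, read relative to the C5a maximum. pD2 = −log EC50 (M), averaged per peptide ± SE. Log potency ratio pD2(C5a) − pD2(peptide) is computed within each experiment. Relative potency = antilog(−Δ) × 100.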

Homo sapiens [2] = species: Homo sapiens; experiment: Effective concentration to stimulate beta-glucuronidase release from human polymorphonuclear cells (PMN) (n=4); format: functional
Procedure, shortened: (§2)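 Human PMNs pretreated with cytochalasin B (5 μg/mL, 10 min, 37 °C), then 10⁶ cells stimulated for 60 min at 37 °C. β-Glucuronidase in the supernatant is assayed with 0.01 M p-nitrophenyl β-D-glucuronide (0.1 M acetate, pH 4, 18 h) in triplicate. Reaction stopped with glycine pH 10 and read at 415 nm. pD2 is taken from dose–response curves against the C5a EC50. Efficacy is given relative to C5a maximum (100%).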

Homo sapiens [3] = species: Homo sapiens; experiment: Tested for inhibition of binding of [125I]C5a to intact human polymorphonuclear cells (PMN) (n=3); format: functional
Procedure, shortened: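 Competition binding on freshly isolated intact human PMNs (0.25 × 10⁶) with 20 pM [¹²⁵I]C5a plus unlabeled C5a or peptide. Buffer is 50 mM HEPES, 1 mM CaCl₂, 5 mM MgCl₂, 0.5% BSA. Incubation 60 min at 4 °C, then filtration, ice-cold washes and gamma counting, triplicates. Nonspecific binding defined with 1 mM peptide or 100 nM C5a. Relative affinity = antilog[−(log IC50 C5a − log IC50 peptide)] × 100. The potency/binding ratio is EC50 divided by the binding IC50.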

Homo sapiens [4] = species: Homo sapiens; experiment: Relative potency of peptide for human fetal artery was determined; format: functional; procedure, shortened: as §1
[5] = Selectivity of peptide was determined from antilog[pD2(fetal artery)-pD2 (PMN enzyme release)] (n=10); format: functional
Procedure, shortened: (§3)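 Selectivity = antilog[pD2(fetal artery) − pD2(PMN β-glucuronidase release)]. pD2 values come from full dose–response curves in each assay, each generated alongside C5a.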

Homo sapiens [6] = species: Homo sapiens; experiment: Tested for the ability to stimulate beta-glucuronidase release from human polymorphonuclear cells (PMN) (n=4); format: functional; procedure, shortened: as §2
Homo sapiens [7] = species: Homo sapiens; experiment: Log potency ratio [pD2(C5a)-pD2(peptide)] was determined in human polymorphonuclear cells (PMN) (n=4); format: functional; procedure, shortened: as §2
Homo sapiens [8] = species: Homo sapiens; experiment: Maximum efficacy relative to C5a (100%) for human polymorphonuclear cells (PMN) was determined (n=4); format: functional; procedure, shortened: as §2
Homo sapiens [9] = species: Homo sapiens; experiment: Relative potency of peptide to stimulate beta-glucuronidase release from human polymorphonuclear cells (PMN) (n=4); format: functional; procedure, shortened: as §2
Homo sapiens [10] = species: Homo sapiens; experiment: Spasmogenic activity was measured by the ability to induce smooth muscle contraction in human fetal artery; format: functional, Muscle tissue; procedure, shortened: as §1
Homo sapiens [11] = species: Homo sapiens; experiment: Log potency ratio [pD2(C5a)-pD2(peptide)] was determined in human fetal artery; format: functional; procedure, shortened: as §1
Homo sapiens [12] = species: Homo sapiens; experiment: Effective concentration to stimulate beta-glucuronidase release from human polymorphonuclear cells (PMN) (n=5); format: functional; procedure, shortened: as §2
[13] = Selectivity of peptide was determined from antilog[pD2(fetal artery)-pD2 (PMN enzyme release)] (n=12); format: functional; procedure, shortened: as §3
[14] = Selectivity of peptide was determined from antilog[pD2(fetal artery)-pD2 (PMN enzyme release)] (n=11); format: functional; procedure, shortened: as §3
Homo sapiens [15] = species: Homo sapiens; experiment: Maximum efficacy relative to C5a (100%) for human polymorphonuclear cells (PMN) was determined (n=5); format: functional; procedure, shortened: as §2
Homo sapiens [16] = species: Homo sapiens; experiment: Log potency ratio [pD2(C5a)-pD2(peptide)] was determined in human polymorphonuclear cells (PMN) (n=5); format: functional; procedure, shortened: as §2
Homo sapiens [17] = species: Homo sapiens; experiment: Tested for the ability to stimulate beta-glucuronidase release from human polymorphonuclear cells (PMN) (n=5); format: functional; procedure, shortened: as §2
Homo sapiens [18] = species: Homo sapiens; experiment: Relative potency of peptide to stimulate beta-glucuronidase release from human polymorphonuclear cells (PMN) (n=5); format: functional; procedure, shortened: as §2

Row | Compound | EC50 (Homo sapiens [1]) [nM] | EC50 (Homo sapiens [2]) [nM] | Potency (Homo sapiens [4]) [%] | pD2 (Homo sapiens [6]) | Mean log concentration ratio (Homo sapiens [7]) | C5a max (Homo sapiens [8]) [%] | Potency (Homo sapiens [9]) [%] | pD2 (Homo sapiens [10]) | Mean log concentration ratio (Homo sapiens [11]) | also measured
1 | CSCC[C@H](NC(=O)[C@@H]1CCCN1C(=O)[C@H](CCCCN)NC(=O)[C@H](Cc1ccccc1)NC(=O)[C@H](CO)NC(=O)[C@H](Cc1ccc(O)cc1)NC(=O)CCCCCNC(=O)[C@H](CCCCN)NC(=O)CNC(=O)[C@H](CCCCN)NC(=O)CNC(=O)[C@@H](N)CCCCN)C(=O)N1CCC[C@H]1C(=O)N[C@@H](CC(C)C)C(=O)N[C@H](C)C(=O)N[C@@H](CCCN=C(N)N)C(=O)O [listing 1 of 2 here] | 100 | 6700 | – | – | – | – | – | – | – | –
2 | CSCC[C@H](NC(=O)[C@@H]1CCCN1C(=O)[C@H](CCCCN)NC(=O)[C@H](Cc1ccccc1)NC(=O)[C@H](CO)NC(=O)[C@H](Cc1ccc(O)cc1)NC(=O)CCCCCN)C(=O)N1CCC[C@H]1C(=O)N[C@@H](CC(C)C)C(=O)N[C@H](C)C(=O)N[C@@H](CCCN=C(N)N)C(=O)O | 70 | 3100 | – | – | – | – | – | – | – | IC50 (Homo sapiens [3]): 5500 nM
3 | CSCC[C@H](NC(=O)[C@@H]1CCCN1C(=O)[C@H](CCCCN)NC(=O)[C@H](Cc1ccccc1)NC(=O)[C@H](CO)NC(=O)[C@H](Cc1ccc(O)cc1)NC(=O)[C@H](CCCCN)NC(=O)CNC(=O)[C@H](CCCCN)NC(=O)CNC(=O)[C@@H](N)CCCCN)C(=O)N1CCC[C@H]1C(=O)N[C@@H](CC(C)C)C(=O)N[C@H](C)C(=O)N[C@@H](CCCN=C(N)N)C(=O)O [listing 1 of 2 here] | – | – | 6.2 | 5.4 | 2.05 | 198 | 0.9 | 6.81 | 1.2 | Selectivity [5]: 26
4 | CSCC[C@H](NC(=O)[C@@H]1CCCN1C(=O)[C@H](CCCCN)NC(=O)[C@H](Cc1ccccc1)NC(=O)[C@H](CO)NC(=O)[C@H](Cc1ccc(O)cc1)NC(=O)CCCCCNC(=O)[C@H](CCCCN)NC(=O)CNC(=O)[C@@H](N)CCCCN)C(=O)N1CCC[C@H]1C(=O)N[C@@H](CC(C)C)C(=O)N[C@H](C)C(=O)N[C@@H](CCCN=C(N)N)C(=O)O [listing 1 of 2 here] | – | – | 11 | 5.31 | 1.99 | 156 | 1 | 6.98 | 0.97 | Selectivity [5]: 47
5 | CSCC[C@H](NC(=O)[C@@H]1CCCN1C(=O)[C@H](CCCCN)NC(=O)[C@H](Cc1ccccc1)NC(=O)[C@H](CO)NC(=O)[C@H](Cc1ccc(O)cc1)NC(=O)CCCCCNC(=O)[C@H](Cc1c[nH]c2ccccc12)NC(=O)[C@@H](N)CCCCN)C(=O)N1CCC[C@H]1C(=O)N[C@@H](CC(C)C)C(=O)N[C@H](C)C(=O)N[C@@H](CCCN=C(N)N)C(=O)O [listing 1 of 2 here] | 100 | – | – | – | – | – | – | – | – | EC50 (Homo sapiens [12]): 2500 nM
6 | CSCC[C@H](NC(=O)[C@@H]1CCCN1C(=O)[C@H](CCCCN)NC(=O)[C@H](Cc1ccccc1)NC(=O)[C@H](CO)NC(=O)[C@H](Cc1ccc(O)cc1)NC(=O)CCCCCNC(=O)[C@H](CCCCN)NC(=O)CNC(=O)[C@H](CCCCN)NC(=O)CNC(=O)[C@@H](N)CCCCN)C(=O)N1CCC[C@H]1C(=O)N[C@@H](CC(C)C)C(=O)N[C@H](C)C(=O)N[C@@H](CCCN=C(N)N)C(=O)O [listing 2 of 2 here] | – | – | 10 | 5.18 | 2.2 | 173 | 0.6 | 6.98 | 0.99 | Selectivity [13]: 63
7 | CSCC[C@H](NC(=O)[C@@H]1CCCN1C(=O)[C@H](CCCCN)NC(=O)[C@H](Cc1ccccc1)NC(=O)[C@H](CO)NC(=O)[C@H](Cc1ccc(O)cc1)NC(C)=O)C(=O)N1CCC[C@H]1C(=O)N[C@@H](CC(C)C)C(=O)N[C@H](C)C(=O)N[C@@H](CCCN=C(N)N)C(=O)O | 100 | 9300 | – | – | – | – | – | – | – | –
8 | CSCC[C@H](NC(=O)[C@@H]1CCCN1C(=O)[C@H](CCCCN)NC(=O)[C@H](Cc1ccccc1)NC(=O)[C@H](CO)NC(=O)[C@H](Cc1ccc(O)cc1)NC(=O)[C@H](CCCCN)NC(=O)CNC(=O)[C@H](CCCCN)NC(=O)CNC(=O)[C@@H](N)CCCCN)C(=O)N1CCC[C@H]1C(=O)N[C@@H](CC(C)C)C(=O)N[C@H](C)C(=O)N[C@@H](CCCN=C(N)N)C(=O)O [listing 2 of 2 here] | 200 | 3900 | – | – | – | – | – | – | – | –
9 | CSCC[C@H](NC(=O)[C@@H]1CCCN1C(=O)[C@H](CCCCN)NC(=O)[C@H](Cc1ccccc1)NC(=O)[C@H](CO)NC(=O)[C@H](Cc1ccc(O)cc1)NC(=O)CCCCCNC(=O)[C@H](Cc1c[nH]c2ccccc12)NC(=O)[C@@H](N)CCCCN)C(=O)N1CCC[C@H]1C(=O)N[C@@H](CC(C)C)C(=O)N[C@H](C)C(=O)N[C@@H](CCCN=C(N)N)C(=O)O [listing 2 of 2 here] | – | – | 14 | – | – | – | – | 7.11 | 0.86 | Selectivity [14]: 32; C5a max (Homo sapiens [15]): 134%; Mean log concentration ratio (Homo sapiens [16]): 1.72; pD2 (Homo sapiens [17]): 5.6; Potency (Homo sapiens [18]): 1.9%
10 | CSCC[C@H](NC(=O)[C@@H]1CCCN1C(=O)[C@H](CCCCN)NC(=O)[C@H](Cc1ccccc1)NC(=O)[C@H](CO)NC(=O)[C@H](Cc1ccc(O)cc1)NC(=O)CNC(=O)CNC(=O)CNC(=O)[C@H](CCCCN)NC(=O)CNC(=O)[C@H](CCCCN)NC(=O)CNC(=O)[C@@H](N)CCCCN)C(=O)N1CCC[C@H]1C(=O)N[C@@H](CC(C)C)C(=O)N[C@H](C)C(=O)N[C@@H](CCCN=C(N)N)C(=O)O [listing 1 of 2 here] | – | – | 15 | 5.71 | 1.74 | 177 | 1.8 | 7.14 | 0.83 | Selectivity [14]: 27
11 | CSCC[C@H](NC(=O)[C@@H]1CCCN1C(=O)[C@H](CCCCN)NC(=O)[C@H](Cc1ccccc1)NC(=O)[C@H](CO)NC(=O)[C@H](Cc1ccc(O)cc1)NC(=O)CCCCCNC(=O)[C@H](Cc1c[nH]c2ccccc12)NC(=O)[C@@H](N)CC(=O)O)C(=O)N1CCC[C@H]1C(=O)N[C@@H](CC(C)C)C(=O)N[C@H](C)C(=O)N[C@@H](CCCN=C(N)N)C(=O)O | 200 | 7200 | – | – | – | – | – | – | – | –
12 | CSCC[C@H](NC(=O)[C@@H]1CCCN1C(=O)[C@H](CCCCN)NC(=O)[C@H](Cc1ccccc1)NC(=O)[C@H](CO)NC(=O)[C@H](Cc1ccc(O)cc1)NC(=O)CNC(=O)CNC(=O)CNC(=O)[C@H](CCCCN)NC(=O)CNC(=O)[C@H](CCCCN)NC(=O)CNC(=O)[C@@H](N)CCCCN)C(=O)N1CCC[C@H]1C(=O)N[C@@H](CC(C)C)C(=O)N[C@H](C)C(=O)N[C@@H](CCCN=C(N)N)C(=O)O [listing 2 of 2 here] | 70 | 2000 | – | – | – | – | – | – | – | –
13 | CSCC[C@H](NC(=O)[C@@H]1CCCN1C(=O)[C@H](CCCCN)NC(=O)[C@H](Cc1ccccc1)NC(=O)[C@H](CO)NC(=O)[C@H](Cc1ccc(O)cc1)NC(=O)CCCCCNC(=O)[C@H](CCCCN)NC(=O)CNC(=O)[C@@H](N)CCCCN)C(=O)N1CCC[C@H]1C(=O)N[C@@H](CC(C)C)C(=O)N[C@H](C)C(=O)N[C@@H](CCCN=C(N)N)C(=O)O [listing 2 of 2 here] | 100 | 4900 | – | – | – | – | – | – | – | –
